Experimental data: ChEMBL document CHEMBL1240482, “Synthesis and antiproliferative evaluation of certain indeno[1,2-c]quinoline derivatives. Part 2” (J Med Chem, 2010)
The source made the active and inactive calls. The rule behind the calls is not given here.

Legend:
HeLa [1] = test: Cytotoxicity against human HeLa cells after 48 hrs by MTT assay; assay type: functional
Method in brief: (§1)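 Cells grown in DMEM with 10% FBS at 37 °C and 5% CO2, seeded at 5 × 10^3 per well and allowed 24 h before drug. Serial dilutions from DMSO stocks applied for 48 h. MTT (2 mg/mL in PBS) added for 2 h, formazan dissolved in DMSO, absorbance read at 570 nm. GI50 interpolated by linear regression from at least three points in the 20-80% range; three independent experiments.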

SAS [2] = test: Cytotoxicity against human SAS cells after 48 hrs by MTT assay; assay type: functional; method in brief: as §1
A549 = test: Cytotoxicity against human A549 cells after 48 hrs by MTT assay; assay type: functional; conditions: A549, 48 h; method in brief: as §1
PC-3 = test: Cytotoxicity against human PC3 cells after 48 hrs by MTT assay; assay type: functional; conditions: PC-3, 48 h; method in brief: as §1
[3] = Cytotoxicity against human SKHep cells after 48 hrs by MTT assay; assay type: functional; method in brief: as §1
[4] = Cytotoxicity against human BT-483 cells after 48 hrs by MTT assay; assay type: functional; conditions: BT-483, 48 h; method in brief: as §1
[5] = Cytotoxicity against human Detroit 551 cells after 48 hrs by MTT assay; assay type: cell-based; method in brief: as §1
HeLa [6] = test: Selectivity index, ratio of IC50 for human Detroit 551 cells to IC50 for human HeLa cells; assay type: functional
SAS [7] = test: Selectivity index, ratio of IC50 for human Detroit 551 cells to IC50 for human SAS cells; assay type: functional
Detroit 551 [8] = test: Selectivity index, ratio of IC50 for human Detroit 551 cells to IC50 for human A549 cells; assay type: functional
Detroit 551 [9] = test: Selectivity index, ratio of IC50 for human Detroit 551 cells to IC50 for human PC3 cells; assay type: functional
Detroit 551 [10] = test: Selectivity index, ratio of IC50 for human Detroit 551 cells to IC50 for human SKHep cells; assay type: functional
Detroit 551 [11] = test: Selectivity index, ratio of IC50 for human Detroit 551 cells to IC50 for human BT-483 cells; assay type: functional
Nucleic Acid = test: Binding affinity to pBR322; assay type: nucleic-acid assay; conditions: Escherichia coli
[12] = biological target: T1, DNA topoisomerase 1 (Homo sapiens) (UniProt P11387); test: Inhibition of human topoisomerase 1 assessed as decrease in pBR322 mobility on agarose gel at 10 uM by electrophoresis
T1 sequence (whole entry): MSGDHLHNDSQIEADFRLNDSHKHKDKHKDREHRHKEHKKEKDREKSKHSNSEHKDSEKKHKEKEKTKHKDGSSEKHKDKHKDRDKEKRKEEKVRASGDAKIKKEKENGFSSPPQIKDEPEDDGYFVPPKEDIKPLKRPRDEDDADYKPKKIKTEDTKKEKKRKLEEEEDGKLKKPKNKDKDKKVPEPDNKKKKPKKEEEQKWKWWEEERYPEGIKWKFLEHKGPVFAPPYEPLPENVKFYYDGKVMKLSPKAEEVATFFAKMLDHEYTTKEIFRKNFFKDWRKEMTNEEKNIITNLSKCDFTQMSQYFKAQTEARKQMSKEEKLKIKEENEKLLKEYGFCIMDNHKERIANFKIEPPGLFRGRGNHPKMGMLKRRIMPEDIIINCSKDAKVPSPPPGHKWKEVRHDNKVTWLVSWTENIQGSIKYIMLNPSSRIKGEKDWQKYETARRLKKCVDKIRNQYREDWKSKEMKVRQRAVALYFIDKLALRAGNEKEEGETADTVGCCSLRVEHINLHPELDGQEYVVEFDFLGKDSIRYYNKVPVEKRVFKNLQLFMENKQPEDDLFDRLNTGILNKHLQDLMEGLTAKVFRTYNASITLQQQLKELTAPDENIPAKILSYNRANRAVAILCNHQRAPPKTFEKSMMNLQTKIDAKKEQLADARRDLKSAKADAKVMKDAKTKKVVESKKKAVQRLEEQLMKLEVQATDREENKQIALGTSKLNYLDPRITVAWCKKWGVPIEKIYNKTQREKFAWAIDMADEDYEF
Method in brief: (§2)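 Enzyme preincubated with compound before DNA addition; reaction run 30 min at 37 °C and stopped with SDS. Products resolved on 1% agarose, stained with ethidium bromide, quantified by densitometry.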

DNA topoisomerase 1 = biological target: T2, DNA topoisomerase 1 (Homo sapiens, UniProt P11387); test: Inhibition of human topoisomerase 1 assessed as decrease in pBR322 mobility on agarose gel by electrophoresis; method in brief: as §2
T2 sequence (P11387 whole entry): T1 sequence (whole entry)

Homo sapiens = species on record: Homo sapiens; test: Inhibition of human topoisomerase 2 assessed as decrease in pBR322 mobility on agarose gel at 10 uM by electrophoresis; method in brief: as §2
[13] = Inhibition of human topoisomerase 2 assessed as decrease in pBR322 mobility on agarose gel by electrophoresis; method in brief: as §2

| SMILES | GI50 (HeLa [1]; read-out: GI50) | GI50 (HeLa [1]; read-out: pGI50 (converted)) | GI50 (SAS [2]) | GI50 (A549) | GI50 (PC-3) | GI50 [3] | GI50 [4] | GI50 at 48 h [5] | RatioGI50 (HeLa [6]) | RatioGI50 (SAS [7]) | RatioGI50 (Detroit 551 [8]) | RatioGI50 (Detroit 551 [9]) | RatioGI50 (Detroit 551 [10]) | RatioGI50 (Detroit 551 [11]) | Activity (Nucleic Acid) | inhibition [12] | IC50 (DNA topoisomerase 1) | inhibition (Homo sapiens) | IC50 [13] |
| --- | --- | --- | --- | --- | --- | --- | --- | --- | --- | --- | --- | --- | --- | --- | --- | --- | --- | --- | --- |
| COc1ccc2c(c1)/C(=N\OCCN(C)C)c1c-2c(O)nc2ccccc12 | 0.23 µM | 0.229 µM | 1.1 µM | 1 µM | 5.34 µM | 2.56 µM | 4.04 µM | 9.6 µM | 41.74 | 8.73 | 9.6 | 1.8 | 3.75 | 2.38 | Active | 73% | 7.4 µM | 46% | 10.2 µM |
| COc1ccc2c(c1)/C(=N\OCCN(C)C)c1c-2cnc2ccccc12 | 0.42 µM | 0.417 µM | 1.14 µM | 1.3 µM | 1.89 µM | 1.2 µM | 3.61 µM | 6.85 µM | 16.31 | 6.01 | 5.27 | 3.62 | 5.71 | 1.9 | Active | 82% | 7.2 µM | 75% | 6.7 µM |
| COc1ccc2c(c1)/C(=N\OCCN1CCCC1)c1c-2cnc2ccccc12 | 0.45 µM | 0.447 µM | 1.19 µM | 1.54 µM | 2.32 µM | 1.51 µM | 3.11 µM | 6.29 µM | 13.98 | 5.29 | 4.08 | 2.71 | 4.17 | 2.02 | Active | 67% | 8.2 µM | 80% | 6.5 µM |
| COc1ccc2c(c1)/C(=N\OCCN1CCCCC1)c1c-2c(O)nc2ccccc12 | 0.84 µM | 0.832 µM | 5.39 µM | 6.95 µM | 5.74 µM | 4.28 µM | 1.59 µM | – | 8.93 | 1.39 | 1.08 | 1.31 | 1.75 | 4.72 | Active | 0% | – | 0% | > 100 µM |
| COc1ccc2c(c1)/C(=N\OCCN(C)C)c1c-2c(N2CCNCC2)nc2ccccc12 | – | 0.912 µM | – | – | – | – | 1.1 µM | 2.72 µM | 2.96 | 0.43 | 3.83 | 0.59 | 0.9 | 2.47 | Active | 56% | 8.5 µM | 75% | 4.87 µM |
| COc1ccc2c(c1)/C(=N\OCCN1CCOCC1)c1c-2cnc2ccccc12 | 16.9 µM | 17 µM | 15.7 µM | 28.2 µM | 7.81 µM | 20.8 µM | 10.2 µM | – | – | – | – | – | – | – | – | 0% | > 100 µM | 0% | > 100 µM |
| COc1ccc2c(c1)C(=O)c1c-2cnc2ccccc12 | 17.2 µM | 17.4 µM | > 30 µM | 13.5 µM | > 30 µM | > 30 µM | > 30 µM | – | – | – | – | – | – | – | – | 0% | > 100 µM | 0% | > 100 µM |
| COc1ccc2c(c1)/C(=N\OCCN1CCCCC1)c1c-2c(=O)[nH]c2ccccc12 | – | – | – | – | – | – | – | 7.5 µM | – | – | – | – | – | – | – | – | > 100 µM | – | – |
| COc1ccc2c(c1)/C(=N\O)c1c-2cnc2ccccc12 | 11.4 µM | 11.5 µM | > 30 µM | > 30 µM | > 30 µM | 8.42 µM | > 30 µM | – | – | – | – | – | – | – | – | – | – | – | – |
| COc1ccc2c(c1)/C(=N\OCCN1CCOCC1)c1c-2c(O)nc2ccccc12 | 5.02 µM | 5.01 µM | 16.5 µM | > 30 µM | 13.6 µM | 10.4 µM | 6.04 µM | – | – | – | – | – | – | – | – | 0% | > 100 µM | 0% | > 100 µM |
| COc1cccc2c1C(=O)c1c(O)c3c(c(O)c1C2=O)C[C@@](O)(C(=O)CO)C[C@@H]3O[C@H]1C[C@H](N)[C@H](O)[C@H](C)O1 [DOXORUBICIN] | – | – | – | – | – | – | – | – | – | – | – | – | – | – | – | 35% | – | 85% | 1.9 µM |
| COc1ccc2c(c1)/C(=N\OCCCN(C)C)c1c-2c(N2CCNCC2)nc2ccccc12 | – | 0.372 µM | – | – | – | – | 1.37 µM | 2.77 µM | 7.49 | 0.56 | 7.29 | 0.52 | 0.94 | 2.02 | Active | 70% | 6.6 µM | 88% | 4.05 µM |
| CC[C@@]1(O)C(=O)OCc2c1cc1n(c2=O)Cc2cc3ccccc3nc2-1 [CAMPTOTHECIN] | 0.08 µM | – | – | – | – | – | 1.03 µM | 0.99 µM | – | – | – | – | – | – | – | – | – | 0% | > 100 µM |
| COc1ccc2c(c1)/C(=N\OCCN1CCOCC1)c1c-2c(N2CCNCC2)nc2ccccc12 | 0.78 µM | 0.776 µM | 6.93 µM | 2.2 µM | 6.47 µM | 0.98 µM | 3.75 µM | 2.6 µM | 3.33 | 0.38 | 1.18 | 0.4 | 2.65 | 0.69 | – | 40% | 13 µM | 100% | 5.97 µM |
| COc1ccc2c(c1)/C(=N\OCCN1CCCCC1)c1c-2c(N2CCNCC2)nc2ccccc12 | – | 0.776 µM | – | – | – | – | 4.03 µM | 2.3 µM | 2.95 | 0.4 | 2.64 | 0.41 | 1.46 | 0.57 | Active | 45% | 11.5 µM | 68% | 8 µM |
| COc1ccc2c(c1)/C(=N\OCCCN(C)C)c1c-2cnc2ccccc12 | 1.11 µM | 1.12 µM | 6.1 µM | 1.83 µM | 5.65 µM | 1.07 µM | 0.93 µM | 3.45 µM | 3.11 | 0.57 | 1.89 | 0.61 | 3.22 | 3.71 | – | 5% | 40 µM | 75% | 13.2 µM |
| COc1ccc2c(c1)/C(=N\O)c1c-2c(N2CCNCC2)nc2ccccc12 | – | 2.34 µM | – | – | – | – | – | – | – | – | – | – | – | – | – | – | – | – | – |
| COc1ccc2c(c1)/C(=N\OCCCN(C)C)c1c-2c(O)nc2ccccc12 | 0.2 µM | 0.2 µM | 3.1 µM | 0.63 µM | 4.35 µM | 0.75 µM | 1.29 µM | – | 10.45 | 0.67 | 3.32 | 0.48 | 2.79 | 1.62 | Active | 3% | – | 77% | 7.14 µM |
| COc1ccc2c(c1)/C(=N\OCCCN(C)C)c1c-2c(=O)[nH]c2ccccc12 | – | – | – | – | – | – | – | 2.09 µM | – | – | – | – | – | – | – | – | > 100 µM | – | – |
